target: Phosphodiesterase 7 (Homo sapiens, UniProt Q13946+Q9NP56); experiment: Inhibition of PDE7 catalytic domain (unknown origin) using [3H]-cAMP as substrate after 1 hr by scintillation proximity assay; format: protein assay
Procedure, shortened: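 Test compounds were dissolved in DMSO (10 mM stock) and run as a dilution series. It was stirred 1 h at room temperature, stopped with PDE SPA beads, settled 20 min and counted. Assays were run in triplicate, and IC50 was calculated.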

SMILES | IC50
Clc1ccc(-c2nc(SCc3ccc(-c4ccccc4-c4nnn[nH]4)cc3)c3ccccc3n2)cc1 | 12 µM
N#Cc1ccccc1-c1ccc(CSc2nc(SCc3ccc([N+](=O)[O-])cc3)nc3ccccc23)cc1 | > 100 µM
COC(=O)c1ccccc1-c1ccc(CSc2nc(C(C)C)nc3ccccc23)cc1 | > 100 µM
CC(C)c1nc(SCc2ccc(-c3cccc(-c4nnn[nH]4)c3)cc2)c2ccccc2n1 | 0.89 µM
Cc1nc(SCc2ccc(-c3ccccc3C#N)cc2)c2ccccc2n1 | > 100 µM
COC(=O)c1cccc(-c2ccc(CSc3nc(C(C)C)nc4ccccc34)cc2)c1 | > 100 µM
ClC(Cl)(Cl)c1nc(SCc2ccc(-c3ccccc3-c3nnn[nH]3)cc2)c2ccccc2n1 | 2.6 µM
N#Cc1ccccc1-c1ccc(CSc2nc(C(Cl)(Cl)Cl)nc3ccccc23)cc1 | > 100 µM
N#Cc1ccccc1-c1ccc(CSc2ncnc3ccccc23)cc1 | > 100 µM
COc1cc2c(SCc3ccc(-c4ccccc4-c4nnn[nH]4)cc3)nc(CCc3ccccc3)nc2c(OC)c1OC | 3.6 µM
CC(C)c1nc(SCc2ccc(-c3ccccc3C#N)cc2)c2ccccc2n1 | > 100 µM
CC(C)c1nc(SCc2ccc(-c3ccccc3-c3nn[nH]n3)cc2)c2ccccc2n1 | 0.77 µM
c1cc(-c2ccc(CSc3ncnc4ccccc34)cc2)cc(-c2nnn[nH]2)c1 | 8.2 µM
Cc1nc(SCc2ccc(-c3ccc(-c4nnn[nH]4)cc3)cc2)c2ccccc2n1 | 8 µM
c1ccc(CSc2nc(SCc3ccc(-c4ccccc4-c4nnn[nH]4)cc3)c3ccccc3n2)cc1 | 7.1 µM
Fc1ccc(CSc2nc(SCc3ccc(-c4ccccc4-c4nnn[nH]4)cc3)c3ccccc3n2)cc1 | 6.8 µM
Cc1nc(SCc2ccc(-c3ccccc3-c3nn[nH]n3)cc2)c2ccccc2n1 | 11 µM
N#Cc1ccccc1-c1ccc(CSc2nc(SCc3ccccc3)nc3ccccc23)cc1 | ND(Insoluble)
c1ccc(-c2nnn[nH]2)c(-c2ccc(CSc3nc(SCc4ccc(-c5ccccc5-c5nnn[nH]5)cc4)c4ccccc4n3)cc2)c1 | ND(Insoluble)

Other lines, results leading:

IC50 | SMILES
3.3 µM | COc1cccc(CSc2nc(SCc3ccc(-c4ccccc4-c4nnn[nH]4)cc3)c3ccccc3n2)c1
33 µM | COC(=O)c1ccc(-c2ccc(CSc3nc(C(C)C)nc4ccccc34)cc2)cc1
0.85 µM | CC(C)c1nc(SCc2ccc(-c3cccc(C(=O)O)c3)cc2)c2ccccc2n1
4.9 µM | O=[N+]([O-])c1ccc(CSc2nc(SCc3ccc(-c4ccccc4-c4nnn[nH]4)cc3)c3ccccc3n2)cc1
> 100 µM | Brc1cc(Br)c2c(SCc3ccc(-c4cccc(-c5nnn[nH]5)c4)cc3)nc(CCc3ccccc3)nc2c1
2.5 µM | Cc1nc(SCc2ccc(-c3cccc(-c4nnn[nH]4)c3)cc2)c2ccccc2n1
7.2 µM | c1ccc2c(SCc3ccc(-c4ccc(-c5nnn[nH]5)cc4)cc3)ncnc2c1
> 100 µM | N#Cc1ccccc1-c1ccc(CSc2nc(SCc3ccc(F)cc3)nc3ccccc23)cc1
0.93 µM | CC(C)c1nc(SCc2ccc(-c3ccc(C(=O)O)cc3)cc2)c2ccccc2n1
44 µM | CC(C)c1nc(SCc2ccc(-c3ccccc3C(=O)O)cc2)c2ccccc2n1

From ChEMBL document CHEMBL2346541, “Synthesis and evaluation of quinazoline derivatives as phosphodiesterase 7 inhibitors” (Bioorg Med Chem, 2013)
